Where a chain is given by its changes, count along the chain named. Read-outs that look alike come from different tables or passages of the source.

Assay [1] concerns the target T1, CLC-0 E166F mutant (Torpedo marmorata, UniProt P21564, C212S/E166F).
T1 sequence (P21564 1-805 E166F/C212S): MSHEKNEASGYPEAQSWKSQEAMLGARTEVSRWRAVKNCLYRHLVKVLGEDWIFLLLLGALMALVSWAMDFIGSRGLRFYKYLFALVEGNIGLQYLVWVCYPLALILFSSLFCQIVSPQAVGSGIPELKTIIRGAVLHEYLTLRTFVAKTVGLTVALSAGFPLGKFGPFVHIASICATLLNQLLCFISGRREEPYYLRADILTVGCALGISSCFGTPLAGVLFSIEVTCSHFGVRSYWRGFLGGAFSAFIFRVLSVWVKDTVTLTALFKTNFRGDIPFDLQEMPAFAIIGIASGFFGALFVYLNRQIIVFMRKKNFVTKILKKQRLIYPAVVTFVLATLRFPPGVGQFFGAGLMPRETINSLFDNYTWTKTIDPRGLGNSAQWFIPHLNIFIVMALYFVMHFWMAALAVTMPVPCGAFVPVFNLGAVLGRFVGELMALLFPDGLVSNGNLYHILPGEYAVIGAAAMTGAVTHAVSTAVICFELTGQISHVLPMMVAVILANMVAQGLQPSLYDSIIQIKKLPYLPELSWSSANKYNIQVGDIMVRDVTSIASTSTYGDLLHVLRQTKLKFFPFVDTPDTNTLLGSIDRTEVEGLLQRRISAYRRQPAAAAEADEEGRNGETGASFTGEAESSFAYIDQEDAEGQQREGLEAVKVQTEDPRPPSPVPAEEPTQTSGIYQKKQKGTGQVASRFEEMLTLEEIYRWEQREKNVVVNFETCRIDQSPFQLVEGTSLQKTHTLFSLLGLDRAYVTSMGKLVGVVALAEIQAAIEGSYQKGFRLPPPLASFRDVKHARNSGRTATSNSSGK
The class given is cell-based. The following applies: read-out: Apparent affinity (K1/2). A digest of the protocol:
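CLC-0 mutants (C212S background) were lipofectamine-transfected into HEK293 cells and recorded 1–3 d later from inside-out patches. Pipette and bath contained 130 mM NaCl, 5 MgCl2, 10 HEPES and 1 EGTA (pH 7.4). Test compound was perfused onto the cytoplasmic side. A +80 mV prepulse preceded steps to steady state. The last-10-ms current was normalized to bracketing blocker-free controls and fitted to a Langmuir function for K1/2.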

Assay [2] has as its target T2, CLC-0 E166K mutant (Torpedo marmorata, UniProt P21564, C212S/E166K).
T2 sequence (P21564 1-805 E166K/C212S): T1 sequence (P21564 1-805 E166F/C212S) with F166K
It is filed as cell-based. The settings on record: for IC50: read-out: Apparent affinity (K1/2). The method, boiled down:
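CLC-0 mutants in the C212S background were transfected into HEK293 cells with lipofectamine and recorded 1–3 d later as excised inside-out patches. Both sides held 130 mM NaCl, 5 mM MgCl2, 10 mM HEPES and 1 mM EGTA, pH 7.4. CPA was perfused continuously onto the cytoplasmic face. Steady-state current over the last 10 ms was normalized to bracketing blocker-free controls and fitted to a Langmuir function for K1/2. Values are mean ± SEM of ~4–6 patches.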

Take `O=C(O)COc1ccc(Cl)cc1` [CPA, p-chlorophenoxy acetate]: the IC50 in assay [1] (−40 mV) came to 5120 ± 1720 µM; in assay [1] (−60 mV), 2060 ± 300 µM; in assay [1] (−80 mV), 730 ± 90 µM; in assay [1] (−100 mV) it was 350 ± 30 µM; in assay [1] (−120 mV), 170 ± 20 µM; in assay [1] (−140 mV), 93 ± 12 µM. The IC50 in assay [1] (−160 mV) is 47 ± 7 µM; in assay [2] (−80 mV), 21300 ± 900 µM; in assay [2] (−100 mV), 15600 ± 700 µM; in assay [2] (−120 mV), 11300 ± 500 µM; in assay [2] (−140 mV), 7990 ± 350 µM; in assay [2] (−160 mV), 5620 ± 270 µM. The compound further had a block of current in assay [2] (0.3 mM CPA, −160 mV) of around 10%.

In the case of `CCCCCCCC(=O)O` [octanoate], the IC50 in assay [1] (−40 mV) was determined as 3090 ± 560 µM; in assay [1] (−60 mV), 1630 ± 160 µM; in assay [1] (−80 mV) it was 803 ± 50 µM; in assay [1] (−100 mV) it was 455 ± 15 µM; in assay [1] (−120 mV), 254 ± 7 µM; in assay [1] (−140 mV), 150 ± 4 µM. The IC50 in assay [1] (−160 mV) worked out at 91 ± 1 µM; in assay [2] (−80 mV) it was 29200 ± 530 µM; in assay [2] (−100 mV) it was 21600 ± 540 µM; in assay [2] (−120 mV) it was 15400 ± 500 µM; in assay [2] (−140 mV), 10600 ± 450 µM; in assay [2] (−160 mV) it was 7240 ± 330 µM.

The values above are taken from article PMC2606940 (The Journal of General Physiology, 2009).
